Measurements gathered from unrelated publications.
Lines come from different studies, so protocols differ.
Target: Serine/threonine-protein kinase D3 (PRKD3, Homo sapiens, UniProt O94806)
Sequence (O94806 1-890, as in one of the studies): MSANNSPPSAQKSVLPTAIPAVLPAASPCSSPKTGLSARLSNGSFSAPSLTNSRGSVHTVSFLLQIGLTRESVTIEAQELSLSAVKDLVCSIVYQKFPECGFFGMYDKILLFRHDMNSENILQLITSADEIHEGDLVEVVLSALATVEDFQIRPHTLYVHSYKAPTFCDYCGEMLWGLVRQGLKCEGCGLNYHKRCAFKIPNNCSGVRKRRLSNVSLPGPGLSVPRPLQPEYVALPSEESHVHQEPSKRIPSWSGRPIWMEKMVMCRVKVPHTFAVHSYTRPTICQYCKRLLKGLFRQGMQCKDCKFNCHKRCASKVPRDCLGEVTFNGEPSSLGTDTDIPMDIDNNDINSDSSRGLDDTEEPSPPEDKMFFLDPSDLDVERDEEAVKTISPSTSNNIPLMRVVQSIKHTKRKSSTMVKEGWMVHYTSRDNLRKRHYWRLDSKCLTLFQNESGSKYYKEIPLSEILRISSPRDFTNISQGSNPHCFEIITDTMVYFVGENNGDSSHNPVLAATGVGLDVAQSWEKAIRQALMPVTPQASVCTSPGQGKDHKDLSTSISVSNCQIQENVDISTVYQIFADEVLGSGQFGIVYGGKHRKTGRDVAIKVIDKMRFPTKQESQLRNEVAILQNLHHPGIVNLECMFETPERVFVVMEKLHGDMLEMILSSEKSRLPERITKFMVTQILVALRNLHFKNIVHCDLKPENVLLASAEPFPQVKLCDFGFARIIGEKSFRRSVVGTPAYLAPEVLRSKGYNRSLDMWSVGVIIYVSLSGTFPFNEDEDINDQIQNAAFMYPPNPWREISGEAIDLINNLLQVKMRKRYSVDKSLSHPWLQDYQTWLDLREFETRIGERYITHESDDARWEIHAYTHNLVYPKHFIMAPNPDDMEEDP

SMILES | observed | mode | method | concentration | quantity | value
Cn1c2c(Cl)c(Cl)ccc2c2cc[nH]c(=O)c21 | thermal stability |  | DSF | 10 µM | ΔTm | 2.2 °C
CCCCNc1ncc2c(-c3ccc(F)cc3)nn(C[C@H]3CC[C@H](N)CC3)c2n1 | target engagement in cells | inhibitor | chemoproteomics | 20 mM | inhibition | 48.7%
Cn1c2c(c3ccc(Cl)c(Cl)c31)C(C#N)C1(CCNCC1)NC2=O (racemic) | thermal stability |  | DSF | 10 µM | ΔTm | 2.9 °C
COc1cc2c(Nc3ccc(Br)cc3F)ncnc2cc1OCC1CCN(C)CC1 | cell-free assay |  |  | 0.5 µM | remaining signal | 91.7%
Cc1nc(N2CC[C@@H](O)C2)ncc1-c1cc(C(F)(F)F)cc2[nH]ncc12 | binding |  | competition with immobilised ligand | 1 µM | remaining binding | 100%
Cc1ccc(C(=O)Nc2ccc(CN3CCN(C)CC3)c(C(F)(F)F)c2)cc1C#Cc1cnc2cccnn12 | enzyme activity | inhibitor |  | 23.5 nM | remaining activity | 100%
CC(C)(O)c1cncc(-c2nc3ccc(F)cc3n2C2CC2)c1 | cell-free assay |  | competition with immobilised ligand | 1 µM | remaining binding | 100%
CN1CC(Oc2cnc(C#N)cc2-c2ccn3nc(NC(=O)C4CC4)cc3c2)C1 | enzyme activity | inhibitor |  | 1 µM | inhibition | -13%
O=C(O)c1cc(-c2ccc(C3CCNCC3)cc2)c2ccc(-c3ccc(C(F)(F)F)cc3)cc2c1 | cell-free assay |  | competition with immobilised ligand | 1 µM | remaining binding | 100%
CC(C)(C)c1nc2c(s1)c1nc(N)ncc1c1ccc(NS(=O)(=O)c3c(F)cccc3F)c(F)c12 | enzyme activity | inhibitor | radiometric | 1 µM | remaining activity | 98%
Cn1c2c(c3ccc(Cl)c(Cl)c31)C(C#N)C(C)(C)NC2=O (stereo not shown) | thermal stability |  | DSF | 10 µM | ΔTm | 1.9 °C
CC(C)CC(=O)N1CCc2nc(-c3ccc(Br)cc3)nc(N(C)Cc3ccccc3)c2C1 | cell-free assay |  | competition with immobilised ligand | 0.1 µM | remaining binding | 100%
COc1cc2ncnc(Nc3ccc(F)c(Cl)c3)c2cc1OCCCN1CCOCC1 | cell-free assay |  |  | 0.5 µM | remaining signal | 76.3%
O=C(Nc1cnn(-c2csc(C(=O)NC3COC3)c2)c1)Nc1c(F)cccc1Cl | enzyme activity | inhibitor |  | 5 µM | remaining activity | 105%
CNC(=O)Nc1ccc2c(c1)CC[C@@]21OC(=O)N(CC(=O)N(Cc2ccc(F)cc2)[C@@H](C)C(F)(F)F)C1=O | cell-free assay |  | competition with immobilised ligand | 1 µM | remaining binding | 100%
COc1cc2ncnc(Nc3ccc(Oc4ccccc4)cc3C)c2cc1OC | enzyme activity | inhibitor |  | 1 µM | inhibition | 10%
